# Only some compounds are listed: those with a hit (about 1.7% of all), similar ones and a draw of the others.
# Rce1 inhib: yeast Ras-converting enzyme inhibition. yeast membranes, quenched prenylated peptide cleavage fluorescence. calls only. 0.27% of 290,000 active. AID 2563;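 active = fall in fluorescence gain of 50% or more versus controls, with final raw signal at or below 3038400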;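 note: plate controls were neutral control wells for no effect and wells lacking membranes for full effect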
# Target sequence (Q03530 whole entry, looked up): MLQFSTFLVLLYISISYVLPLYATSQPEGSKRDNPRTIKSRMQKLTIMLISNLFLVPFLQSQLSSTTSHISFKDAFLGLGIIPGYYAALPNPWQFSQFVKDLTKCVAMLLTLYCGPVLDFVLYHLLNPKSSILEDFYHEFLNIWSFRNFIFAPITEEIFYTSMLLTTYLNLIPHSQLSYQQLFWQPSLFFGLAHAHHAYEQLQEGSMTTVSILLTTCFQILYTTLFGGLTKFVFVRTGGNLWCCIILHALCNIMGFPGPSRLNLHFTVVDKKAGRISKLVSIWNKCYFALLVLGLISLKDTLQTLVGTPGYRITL
# ARNT TACC3 PPI: disrupts binding between human ARNT and TACC3 | 0.66% of 390,000 active | AlphaScreen His-ARNT PAS-B/GST-TACC3 binding, luminescence; TACC3 fragment carries E629A point mutation | Q9Y6A5 | inhibition, % at 9.99 µM;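 active = mean inhibition of replicates at least 50% and at least half of replicates each reaching 50%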;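 note: 0% = complete ARNT plus TACC3 wells and 100% = ARNT alone without TACC3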
# CAL PDZ FP-1: blocks peptide binding to the human CAL PDZ domain | Q9HD26 | purified CAL PDZ, TMR-peptide fluorescence polarization, 1 h | inhibition, % at 24.9 µM | 0.92% of 300,000 active;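 active = mean inhibition of at least 30% with at least half of replicates also reaching 30%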;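 note: 0% = DMSO neutral control and 100% = excess unlabeled competitor peptide PRC23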
# CAL PDZ FP-2: inhibitors of human CAL PDZ peptide binding; Q9HD26; purified CAL PDZ, TMR-peptide fluorescence polarization, 1 h; inhibition, % at 20 µM; 0.02% of 330,000 active; AID 504414;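 active = highest replicate inhibition of at least 40%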;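 note: plate controls were DMSO neutral control wells for no effect and unlabeled competitor peptide control wells for full effect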
#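 Material – purified CerCALP PDZ construct · Detection – FP readout, S and P plane fluorescence · Measure – percent inhibition from loss of millipolarization · Controls – unlabelled peptide for full inhibition, DMSO wells as neutral · Probe or stimulus – TMR-labelled reporter peptide T*-PRC34 bound in PDZ groove · Times – 1 h at RT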
# AI-2 QS modul: modulates the Vibrio harveyi AI-2 quorum sensing system | Vibrio harveyi JMH597 AI-2 luminescence/OD600 ratio, 9 h; stronger effect = lower value; strain lacks LuxN and CqsS sensors; 0 = neutral-control median | activity change, % at 7.5 µM | 0.4% of 300,000 active | AID 2094; in the data active = activity change below about -75%, passing the limit was not always enough;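 note: luminescence divided by OD600 gain over 9 h not by final OD600 alone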
# Starred values were filed as active, the others as inactive; i = inactive; nt = not tested or not shown; + = active, no number; ! = not active in a repeat.
SMILES,Rce1 inhib,ARNT TACC3 PPI,CAL PDZ FP-1,CAL PDZ FP-2,AI-2 QS modul
O=C(C[n+]1ccccc1)N/N=C/c1cc(Br)cc(Br)c1O,i,64*,-3,nt,-149*
COc1cc2c(cc1OC)C(c1ccc(Br)cc1)CC(=O)N2 (centres undefined),i,3,62*,nt,9
COC(=O)c1sc2cnccc2c1N,+,1,-4,-2,14
O=C1NC(=O)C(=C2CCCCCC2)S1,i,-2,-3,-1,20
O=C(Oc1c(Cl)cc(Cl)c2cccnc12)N1CCOCC1,i,-3,-1,-1,5
C[C@H]1CN([C@@H](C)CO)C(=O)c2cc(NC(=O)C3CC3)ccc2O[C@@H]1CN(C)C,nt,24,nt,nt,nt
COc1ccc(OC)c(N2C(=O)c3cccnc3C2=O)c1,i,47*,1,-6,6
O=C(Nc1ccc(Cl)cc1)N1CCN(c2ccc3nnc(-c4ccc(F)cc4)n3n2)CC1,i,-7,nt,-6,19
CCC1(c2ccccc2)NC(=O)N(CC(=O)Nc2ccc(S(=O)(=O)N3CC(C)CC(C)C3)cc2)C1=O (centres undefined),i,0,-4,-1,30
COC(=O)C1=CN(Cc2ccc(OC)cc2)C=C(C(=O)OC)C1c1cc(OC)c(OC)c(OC)c1,i,+,9,0,10
Cc1cc(CN(C)C(=O)C2CCC(=O)N(CCc3ccccc3)C2)n[nH]1 (centres undefined),i,-2,35*,-2,17
CCOC(=O)Cn1cc(/C=N/NC(=O)CC#N)c2ccccc21,i,2,9,-1,42
O=C(c1ccc(OC2CCN(C/C=C/c3ccccc3)CC2)cc1)N1CCCC1,i,9,-6,-2,33
COc1cccc2sc(Nc3nc(-c4ccccn4)cs3)nc12,i,45*,-2,1,9
CC(C)(C)C1=Nn2c(nnc2-c2ccccn2)SC1,i,72*,-2,-3,27
O=C(O)c1ccc(C(=O)c2ccc3c(c2)C(=O)N(Cc2ccco2)C3=O)cc1,i,-4,nt,0,32
C=CCNC(=S)NC(=O)c1csc([N+](=O)[O-])c1,i,-5,nt,0,-104*
O=C(OCC(=O)c1c[nH]c2ccccc12)c1ccc([N+](=O)[O-])s1,i,10,-2,0,-99*
CCCCNC(=O)CSc1nc(CCC)nc2ccccc12,i,-1,30*,0,12
Cc1ccccc1NC(=O)CSc1n[nH]c(-c2ccccn2)n1,i,64*,-3,-3,35
O=C(NNS(=O)(=O)c1ccc(F)cc1)c1cc2ccccc2cc1O,i,3,-1,0,50
Cc1c(NS(=O)(=O)c2ccccc2)c(=O)n(-c2ccccc2)n1C,nt,-8,0,0,8
O=C1CSC(c2ccccc2[N+](=O)[O-])N1CCc1ccccc1 (centres undefined),i,4,70*,0,10
CCOc1cccc2c1OC1(C)CC2NC(=O)N1c1cccc(C(=O)N2CCN(c3ccccn3)CC2)c1 (centres undefined),i,4,2,-1,-57
COc1ccc(S(=O)(=O)N(C)C[C@@H]2Oc3cc(C4=CCCC4)ccc3S(=O)(=O)N([C@@H](C)CO)C[C@@H]2C)cc1,nt,12,nt,nt,nt
SMILES,Rce1 inhib,ARNT TACC3 PPI,CAL PDZ FP-1,CAL PDZ FP-2,AI-2 QS modul
COc1cc2c(cc1OC)C(SC)=NC1(CCCC1)C2,nt,2,-5,-1,9
O=C(/C=C/c1ccc(F)cc1)NC(=S)NNC(=O)c1cnccn1,i,64*,-1,0,-57
COc1ccc(OC)c(-n2c(-c3cccc(C)c3)n[nH]c2=S)c1,i,4,1,-2,21
COc1ccc(C(C(=O)NC(C)(C)C)N(Cc2ccccc2)C(=O)CCC(=O)Nc2cc(C)on2)cc1 (centres undefined),i,-2,-2,-2,3
Cc1ccc(NC(=O)CCC(=O)N/N=C/c2ccc(O)cc2O)cc1,i,71*,-6,-1,52
O=C(NN=Cc1c(O)ccc2ccccc12)C1CC1,nt,-6,-2,-1,nt
CCN(CC)CC(=O)c1c[nH]c2ccccc12,i,-1,0,-1,13
CN(C)c1ccc(/C=C(\NC(=O)c2ccccc2)C(=O)NCCCn2ccnc2)cc1,nt,54*,-3,-3,nt
O=C(CSc1ccc(-c2ccccn2)nn1)c1ccc([N+](=O)[O-])cc1,i,52*,-3,-3,24
Nc1ccc(CCn2ccnc2)cc1,i,63*,nt,-3,15
CC(C)c1cc(C(C)C)c(S(=O)(=O)NNC(=O)c2ccncc2)c(C(C)C)c1,i,0,1,-1,25
Cc1nc2ncccn2c1-c1csc(Nc2ccc(N(C)C)cc2)n1,i,18,5,0,10
O=C(O)c1ccc2cccc(Cl)c2c1O,+,-36,3,1,42
CN(C(=O)c1ccc(-c2nn(C)c(=O)c3ccccc23)cc1)c1ccccc1,i,-2,-4,-2,25
COc1cc(C(=O)N/N=C/c2ccccn2)cc(OC)c1OC,i,48*,-1,-1,25
CCOc1cc(C(=S)N2CCN(C)CC2)ccc1OCC(=O)N1CCCC1,i,14,0,-2,5
CN1CCN(Cc2c(C(=O)N/N=C/c3cccc(Br)c3)nnn2-c2nonc2N)CC1,+,10,0,-2,63
C/C(=N\NC(=O)CNc1cccc2ccccc12)c1ccccc1,i,2,31*,0,33
C[C@H](CO)N1C[C@H](C)[C@H](CN(C)S(=O)(=O)c2ccccc2)OCCCC[C@H](C)Oc2ccc(NS(=O)(=O)c3ccccc3)cc2C1=O,nt,8,nt,nt,nt
Cc1ccc(N=Nc2c(O)[nH]c3ccc(F)cc23)cc1,i,16,nt,0,-11
O=C(Oc1cccc2cccnc12)c1ccco1,nt,54*,-2,nt,-9
CCOc1ccc(NC(=O)CCC(=O)Oc2ccc(C)cc2)cc1,i,1,26,0,18
CC(C)N1CCN(Cc2ccc(-c3ccccc3)cc2)CC1CCO (centres undefined),i,0,-6,-14,1
Cc1cc(=O)[nH]c(SCCCOc2ccc3c(c2)CCC3)n1,i,-46,1,-1,33
Cc1ccc(CNC(=O)c2cc(-c3ccccc3)nn2CC2CC(c3cccc([N+](=O)[O-])c3)=NO2)cc1 (centres undefined),+,2,-4,0,11
OC1(c2cn(Cc3ccccc3)nn2)CCCCC1,i,-2,-6,-1,25
CCc1cc(=O)oc2cc(OCC(=O)N3CCC(C(=O)O)CC3)ccc12,+,-10,3,0,14
COc1cccc(NC(=O)CN(C)C(=O)c2ccc3c(c2)CC(c2ccccc2)OC3=O)c1 (centres undefined),nt,-1,1,-1,nt
Cc1cccc(OCCCn2c(CO)nc3ccccc32)c1,i,-3,89*,nt,19

# Screens: PubChem, Broad Institute
